Assay results collected from several papers.
Lines come from different studies, so protocols differ.
Target: Angiopoietin-1 receptor (TEK, Homo sapiens, UniProt Q02763)

O=c1[nH]c2ccccc2n1C1CCN(Cc2ccc(-c3[nH]c4cc5ncnc5cc4nc3-c3ccccc3)cc2)CC1 — remaining signal (cell-free assay; 0.5 µM): 102%
Cn1cc(-c2cc(F)cc(N3CCn4c(cc5c4CCCC5)C3=O)c2CO)cc(Nc2ccc(N3CCN(C4COC4)CC3)cn2)c1=O — inhibition (enzyme activity, inhibitor; 0.1 µM): 7%
O=C(NCc1ncc(C(F)(F)F)cc1Cl)c1ccc2c(c1)C1(CCS(=O)(=O)CC1)[C@@H](C1CC1)N2S(=O)(=O)c1ccc(F)cc1 — remaining binding (cell-free assay, competition with immobilised ligand; 1 µM): 96%
Nc1ncc(-c2nc(N3CCOCC3)nc(N3CCOCC3)n2)c(C(F)F)n1 — remaining binding (cell-free assay, competition with immobilised ligand; 10 µM): 99%
COc1ncccc1-c1cnn2ccc(N3CCN(C(=O)OC(C)C)CC3)nc12 — remaining binding (binding, competition with immobilised ligand; 1 µM): 98%
COc1cc(Nc2ncc(F)c(Nc3ccc4c(n3)NC(=O)C(C)(C)O4)n2)cc(OC)c1OC — inhibition (binding; 10 µM): 94%
Cn1cncc1[C@@](O)(COc1ccc(C#N)cc1-c1ccc(OC(F)(F)F)cc1)c1ccc(C#N)cc1 — remaining binding (cell-free assay, competition with immobilised ligand; 1 µM): 92%
CC(C)(C)c1cc(C=C(C#N)C#N)cc(Br)c1O — remaining activity (enzyme activity, inhibitor; 0.5 µM): 97.9%
COCc1c(-c2cc3cc(C)cc(OC)c3s2)c2c(N)ncnn2c1CN1CCNC(=O)C1 — inhibition (cell-free assay, competition with immobilised ligand; 1 µM): 89%
Cc1nn(C)cc1-c1nc2c(N3CCN(Cc4ccc(Cl)cc4)CC3)c(Cl)cnc2[nH]1 — remaining binding (binding, competition with immobilised ligand; 1 µM): 56%
